According to ChEMBL document CHEMBL1129653, “Synthesis and quantitative structure-activity relationship of a novel series of small conductance Ca(2+)-activated K+ channel blockers related to dequalinium” (J Med Chem, 1996):

Experiments:
[1] = target: T1, Small conductance calcium-activated potassium channel (Rattus norvegicus, UniProt P70604+P70606+P70605); assay: SKCa-blocking activity by its ability to inhibit after hyperpolarization (AHP) in cultured rat sympathetic neurons; type: functional, cell-based; conditions: sympathetic neuron
Procedure, shortened: (§1)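 AHP block was the peak of the digitally subtracted control-minus-drug record, as % of control AHP at the same time point. IC50 came from a Hill equation fit over at least three cells. Test concentrations above 10–30 µM were generally avoided.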

[2] = Equieffective molar ratio of compound to inhibit hyperpolarization in cultured rat sympathetic neurons; type: functional, Sympathetic neuron
Procedure, shortened: (§2)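 Rat sympathetic neurons dissociated, plated on laminin-coated dishes and cultured 3–10 days, then perfused with physiological salt solution (mM: NaCl 118, KCl 4.8, CaCl2 2.5). AHP inhibition taken as the peak difference between control and blocker records, as % of control AHP. Dequalinium reference run in each series. EMR is test-compound IC50 divided by dequalinium IC50 from the same experiment; IC50 by Hill fit, ≥3 cells.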

[3] = target: T1, Small conductance calcium-activated potassium channel; assay: SKCa-blocking activity as inhibition of after hyperpolarization (AHP) in cultured rat sympathetic neurons; Insufficient activity at maximal dose used; type: functional, cell-based; conditions: sympathetic neuron
Procedure, shortened: as §1, with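 “Cultured rat sympathetic neurons (laminin-coated dishes, 3–10 days) were perfused with physiological salt solution (mM: NaCl 118, KCl 4.8, CaCl2 2.5). AHP block” for “AHP block”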

[4] = Equieffective molar ratio of compound to inhibit hyperpolarization in cultured rat sympathetic neurons; Insufficient activity up to this concentration to determine; type: functional, Sympathetic neuron; procedure, shortened: as §2
[5] = target: T1, Small conductance calcium-activated potassium channel; assay: SKCa-blocking activity as inhibitino of after hyperpolarization (AHP) in cultured rat sympathetic neurons; No activity at maximal dose used; type: functional, cell-based; conditions: sympathetic neuron
Procedure, shortened: as §1, with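 “Cultured rat sympathetic neurons (laminin-coated dishes, 3–10 days) were perfused with physiological salt solution (mM: NaCl 118, KCl 4.8, CaCl2 2.5). AHP block” for “AHP block”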

[6] = Equieffective molar ratio of compound to inhibit hyperpolarization in cultured rat sympathetic neurons; No activity up to this concentration; type: functional, Sympathetic neuron; procedure, shortened: as §2

| SMILES | IC50 [1] | Ratio [2] | other results |
| --- | --- | --- | --- |
| Cc1cc(N)c2ccccc2[n+]1CCCCCCCCCC[n+]1c(C)cc(N)c2ccccc21.[Cl-].[Cl-] [DEQUALINIUM CHLORIDE] | 1 µM |  |  |
| Cc1cc(NCCCCCCCCCCCCNc2cc(C)[n+](Cc3ccccc3)c3ccccc23)c2ccccc2n1 | 4.4 µM | 8 |  |
| Cc1cc(NCCCCCCCCCCNc2cc(C)nc3ccccc23)c2ccccc2n1 [QUINDECAMINE] | 2.5 µM | 3.6 |  |
| c1ccc(C[n+]2ccc(NCCCCCCCCCCNc3cc[n+](Cc4ccccc4)c4ccccc34)c3ccccc32)cc1 | 0.7 µM | 1 |  |
| c1ccc2c(SCCCCCCCCCCSc3ccnc4ccccc34)ccnc2c1 |  |  | IC50 [3]: > 10 µM; Ratio [4]: >10 |
| Cc1cc(NCCCCCCCCCCCCNc2cc(C)[n+](Cc3ccccc3)c3ccccc23)c2ccccc2[n+]1Cc1ccccc1 | 2.4 µM | 4 |  |
| C[n+]1ccc(CCCCCCCCCCc2cc[n+](C)c3ccccc23)c2ccccc21 | 40 µM | 26 |  |
| C[n+]1ccc(CCCCCCCCCCCCc2cc[n+](C)c3ccccc23)c2ccccc21 | 3.9 µM | 5.9 |  |
| C[n+]1ccc(NCCCCCCCCCCNc2cc[n+](C)c3cc(Cl)ccc23)c2ccc(Cl)cc21 | 1.3 µM | 1.5 |  |
| c1ccc2c(OCCCCCCCCCCOc3ccnc4ccccc34)ccnc2c1 | 18 µM | 16 |  |
| COc1cc(C[n+]2c(C)cc(NCCCCCCCCCCNc3cc(C)[n+](Cc4cc(OC)cc(OC)c4)c4ccccc34)c3ccccc32)cc(OC)c1 | 1.7 µM | 2.1 |  |
| Cc1cc(NCCCCCCCCCCNc2cc(C)[n+](CCC(c3ccccc3)c3ccccc3)c3ccccc23)c2ccccc2[n+]1CCC(c1ccccc1)c1ccccc1 | 4.3 µM | 6.2 |  |
| c1ccc2c(NCCCCCCCCCCNc3ccnc4ccccc34)ccnc2c1 |  | 3.5 |  |
| C[n+]1ccc(SCCCCCCCCCCSc2cc[n+](C)c3ccccc23)c2ccccc21 | 3.7 µM | 6.2 |  |
| Cc1cc(NCCCCCCCCCCNc2cc(C)[n+](Cc3ccccc3)c3ccccc23)c2ccccc2[n+]1Cc1ccccc1 | 0.4 µM | 0.6 |  |
| COc1cc(C[n+]2c(C)cc(NCCCCCCCCCCNc3cc(C)nc4ccccc34)c3ccccc32)cc(OC)c1 | 0.75 µM | 1.2 |  |
| Cc1cc(NCCCCCCCCCCNc2cc(C)[n+](Cc3ccccc3)c3ccccc23)c2ccccc2n1 | 1.3 µM | 2.4 |  |
| c1ccc2c(CCCCCCCCCCCCc3ccnc4ccccc34)ccnc2c1 |  |  | IC50 [5]: > 10 µM; Ratio [6]: >10 |
| Cc1cc(NCCCCCCCCCCCCNc2cc(C)nc3ccccc23)c2ccccc2n1 | 3.8 µM | 7.1 |  |
| C[n+]1ccc(NCCCCCCCCNc2cc[n+](C)c3ccccc23)c2ccccc21 | 2.7 µM | 3.1 |  |
| C[n+]1ccc(NCCCCCCCCCCNc2cc[n+](C)c3ccccc23)c2ccccc21 | 2.1 µM | 1.9 |  |
| C[n+]1ccc(OCCCCCCCCCCOc2cc[n+](C)c3ccccc23)c2ccccc21 | 6.8 µM | 7.2 |  |
